Assay results: PMC9177960 (Nucleic Acids Research, 2022)

Experiments:
[1] = tested on: MurR binding to the operator site; details: previous studies; cited from earlier work
MurR = biological target: T1, MurR (Escherichia coli, UniProt P77245); test: ITC binding between MurR and ligands
T1 sequence (P77245 1-285): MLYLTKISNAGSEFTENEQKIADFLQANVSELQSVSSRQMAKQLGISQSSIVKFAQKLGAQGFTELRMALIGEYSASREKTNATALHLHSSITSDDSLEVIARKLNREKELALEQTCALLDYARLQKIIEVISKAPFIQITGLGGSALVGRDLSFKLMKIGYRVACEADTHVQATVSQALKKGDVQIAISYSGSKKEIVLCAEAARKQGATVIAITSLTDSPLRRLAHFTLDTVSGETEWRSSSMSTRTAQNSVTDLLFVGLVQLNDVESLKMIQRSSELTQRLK
Summary of the method: (§1)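 MurR (wild type or point mutant) was expressed from pET28a in E. coli BL21(DE3), His6-tag removed with HRV3C, and gel-filtered. Protein at 50 µM in the cell; ligand at 500 µM in the syringe. Both were in 100 mM NaCl, 10 mM Tris-HCl pH 7.5, 1 mM DTT. Run at 25 °C, stirring 750 rpm, 120 s between injections. Data background-subtracted to give association constants; triplicate runs.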

mutant MurR proteins = test: ITC binding of GlcNAc-6-P to mutant MurR proteins; design: species or system Escherichia coli; details: mutant proteins of Supplementary Figure S14A and B
Summary of the method: as §1

[2] = biological target: T2, MurR/operator DNA complex (Escherichia coli, UniProt P77245); test: EMSA of MurR with murR-murQ intergenic region DNA; assay type: biochemical; details: for effect on MurR-DNA binding at high concentration: EMSA, 1, 10, 20, 40 mM, effect of GlcNAc-6-P at 40 mM
T2 sequence (P77245 1-285): T1 sequence (P77245 1-285)

[3] = tested on: mutant MurR proteins/promoter DNA complexes; test: EMSA of mutant MurR proteins with promoter DNA; assay type: biochemical, Escherichia coli; details: all MurR proteins (WT and mutants) at the tested concentrations
[4] = tested on: MurR-controlled eGFP expression (pUC19-murR-eGFP); test: CFPS eGFP fluorescent quantitation assay, WT MurR; assay type: biochemical, Escherichia coli; details: plasmid 5.8 nM, protein 1:100 molar ratio, different ligand concentrations
Summary of the method: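 Reporter plasmid: T7 promoter, RBS, eGFP coding sequence and the murQ–murR intergenic region. MurR proteins were expressed in E. coli BL21(DE3) with an N-terminal His6 tag, which was cleaved off by HRV3C protease, then purified by size exclusion. In cell-free protein synthesis, 5.8 nM plasmid was mixed with protein at a 1:100 plasmid:protein molar ratio and graded MurNAc-6-P or GlcNAc-6-P. eGFP fluorescence was read on a real-time PCR instrument, in triplicate.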

crystal structure = biological target: the molecule itself; test: crystal structure
SEC + AUC = biological target: the molecule itself; test: SEC + AUC

## CC(=O)N[C@H]1C(O)O[C@H](CO)[C@@H](O)[C@@H]1O[C@H](C)C(=O)N[C@@H](C)C(=O)N[C@H](CCC(=O)O)C(N)=O (mixture of isomers) [muramyl dipeptide]
[1]
  effect on MurR binding to the operator: no effect

## CC(=O)N[C@@H]1[C@@H](O)[C@H](O)[C@@H](CO)O[C@H]1O [GlcNAc, N-acetylglucosamine]
MurR; ligand titrated into WT MurR
  interaction with MurR in ITC: no interaction
[1]
  effect on MurR binding to the operator: no effect

## CC(=O)N[C@H]1C(O)O[C@H](COP(=O)(O)O)[C@@H](O)[C@@H]1O (stereo partly shown) [GlcNAc-6-P, N-acetylglucosamine-6-phosphate]
MurR
  Kd: 17.6 µM
Mutant MurR proteins
  association constant (Ka) values compared with WT MurR: Smaller
[2]; EMSA, 200 nM MurR, ligand 1, 10, 100, 1000 μM
  relief of the retardation of DNA migration: negligible
[2]
  effect on MurR-DNA binding at high concentration: a certain portion of the DNA was dissociated from MurR
[3]
  sensitivity of MurR/DNA complexes to ligand: insensitive
[4]
  effect on eGFP fluorescence: made no visible difference
[1]
  effect on MurR binding to the operator: no effect

## O=S(=O)([O-])[O-].[Na+].[Na+] [sodium sulfate]
[2]
  effect on MurR-DNA binding at high concentration: not affected

B1: truncated protein MurRT2 (D95 to K285) (domain or fragment, Escherichia coli MG1655, UniProt P77245 95-285, looked up)
chain: DDSLEVIARKLNREKELALEQTCALLDYARLQKIIEVISKAPFIQITGLGGSALVGRDLSFKLMKIGYRVACEADTHVQATVSQALKKGDVQIAISYSGSKKEIVLCAEAARKQGATVIAITSLTDSPLRRLAHFTLDTVSGETEWRSSSMSTRTAQNSVTDLLFVGLVQLNDVESLKMIQRSSELTQRLK
Crystal structure
  binding result: binds

B2: full-length MurR (natural protein, Escherichia coli MG1655, UniProt P77245 1-285, looked up)
chain: T1 sequence (P77245 1-285)
SEC + AUC
  stoichiometry N: 4
